Laboratory results: ChEMBL document CHEMBL5724801, “EUbOPEN Chemogenomics Library - Multiplex” (2024)
“And” between values parts separate entries of the source, which are not always exact repeats. Equal entries are not always repeated.

Test system: U2OS
Test: Multiplex assay against U2OS
Format: toxicity, cell-based
Settings: human
How it was run: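 At seeding, live cells were stained with Hoechst33342, BioTracker Green Microtubule Cytoskeleton Dye, MitoTracker Red and Annexin V Alexa Fluor 680. After compound addition they were imaged on a CQ1 microscope at 37°C and 5% CO2, and CellPathfinder machine-learning gating sorted them into Hoechst high-intensity objects or normal cells, with normal cells further split into healthy, pyknosed or fragmented nuclei and pyknosed cells into mitotic or apoptotic. Tubulin, mitochondrial-mass and membrane-permeability phenotypes are given as per cents of cells with healthy nuclei.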

[1] = 12 h, 1 µM, compound concentration 1 uM
[2] = 12 h, 10 µM, compound concentration 10 uM
[3] = 24 h, 1 µM, compound concentration 1 uM
[4] = 24 h, 10 µM, compound concentration 10 uM
[5] = 48 h, 1 µM, compound concentration 1 uM
[6] = 48 h, 10 µM, compound concentration 10 uM

## COc1cccc2c1c(NS(=O)(=O)c1ccc(Cl)s1)nn2Cc1cccc(CNC(=O)C(C)(C)O)c1
[1]
  Population Apoptotic (%): 86% and 81%
  Population Fragmented Nuclei (%): 23% and 29%
  Population Healthy Nuclei (%): 67% and 64%
  Population Hoechst High Intensity Objects (%): 3% and 6%
  Population Membrane Permeable-Phenotype (%): 4% and 7%
  Population Mitochondria Different-Phenotype (%): 1% and 3%
  Population Mitotic Cells (%): 13% and 18%
  Population Normal (%): 96% and 93%
  Population Pyknosed Nuclei (%): 9% and 5%
  Population Tubulin-Different-Phenotype (%): 1% and 6%
  Total Cell Count: 261 and 201
[2]
  Population Apoptotic (%): 76% and 83%
  Population Fragmented Nuclei (%): 26% and 25%
  Population Healthy Nuclei (%): 65% and 70%
  Population Hoechst High Intensity Objects (%): 1% and 5%
  Population Membrane Permeable-Phenotype (%): 6% and 8%
  Population Mitochondria Different-Phenotype (%): 2% and 3%
  Population Mitotic Cells (%): 23% and 16%
  Population Normal (%): 98% and 94%
  Population Pyknosed Nuclei (%): 8% and 4%
  Population Tubulin-Different-Phenotype (%): 4% and 2%
  Total Cell Count: 264 and 140
[3]
  Population Apoptotic (%): 96% and 90%
  Population Fragmented Nuclei (%): 20% and 28%
  Population Healthy Nuclei (%): 70% and 66%
  Population Hoechst High Intensity Objects (%): 1% and 5%
  Population Membrane Permeable-Phenotype (%): 5% and 8%
  Population Mitochondria Different-Phenotype (%): 1% and 3%
  Population Mitotic Cells (%): 3% and 9%
  Population Normal (%): 98% and 94%
  Population Pyknosed Nuclei (%): 8% and 4%
  Population Tubulin-Different-Phenotype (%): 3% and 6%
  Total Cell Count: 307 and 242
[4]
  Population Apoptotic (%): 90% and 88%
  Population Fragmented Nuclei (%): 25%
  Population Healthy Nuclei (%): 64% and 68%
  Population Hoechst High Intensity Objects (%): 1% and 5%
  Population Membrane Permeable-Phenotype (%): 5% and 8%
  Population Mitochondria Different-Phenotype (%): 3% and 4%
  Population Mitotic Cells (%): 10% and 11%
  Population Normal (%): 98% and 94%
  Population Pyknosed Nuclei (%): 10% and 5%
  Population Tubulin-Different-Phenotype (%): 2%
  Total Cell Count: 304 and 167
[5]
  Population Apoptotic (%): 95% and 74%
  Population Fragmented Nuclei (%): 14% and 22%
  Population Healthy Nuclei (%): 76% and 68%
  Population Hoechst High Intensity Objects (%): 1% and 7%
  Population Membrane Permeable-Phenotype (%): 4% and 5%
  Population Mitochondria Different-Phenotype (%): 1% and 4%
  Population Normal (%): 98% and 92%
  Population Pyknosed Nuclei (%): 9%
  Population Tubulin-Different-Phenotype (%): 2% and 5%
  Total Cell Count: 463 and 314
[6]
  Population Apoptotic (%): 93% and 100%
  Population Fragmented Nuclei (%): 20% and 22%
  Population Healthy Nuclei (%): 71%
  Population Hoechst High Intensity Objects (%): 2% and 3%
  Population Membrane Permeable-Phenotype (%): 5%
  Population Mitochondria Different-Phenotype (%): 2% and 3%
  Population Mitotic Cells (%): 6% and 0%
  Population Normal (%): 97% and 96%
  Population Pyknosed Nuclei (%): 8% and 5%
  Population Tubulin-Different-Phenotype (%): 3%
  Total Cell Count: 413 and 235

## c1cc(OCCCN2CCCCC2)ccc1CN1CCCCC1 [JNJ-5207852]
[1]
  Population Apoptotic (%): 76% and 58%
  Population Fragmented Nuclei (%): 29% and 25%
  Population Healthy Nuclei (%): 65% and 62%
  Population Hoechst High Intensity Objects (%): 2% and 0%
  Population Membrane Permeable-Phenotype (%): 5% and 7%
  Population Mitochondria Different-Phenotype (%): 3%
  Population Mitotic Cells (%): 23% and 41%
  Population Normal (%): 97% and 99%
  Population Pyknosed Nuclei (%): 5% and 11%
  Population Tubulin-Different-Phenotype (%): 3%
  Total Cell Count: 253 and 106
[2]
  Population Apoptotic (%): 73% and 85%
  Population Fragmented Nuclei (%): 34% and 13%
  Population Healthy Nuclei (%): 57% and 80%
  Population Hoechst High Intensity Objects (%): 2% and 4%
  Population Membrane Permeable-Phenotype (%): 5% and 7%
  Population Mitochondria Different-Phenotype (%): 3% and 9%
  Population Mitotic Cells (%): 26% and 14%
  Population Normal (%): 97% and 95%
  Population Pyknosed Nuclei (%): 8% and 6%
  Population Tubulin-Different-Phenotype (%): 3% and 6%
  Total Cell Count: 228 and 120
[3]
  Population Apoptotic (%): 84% and 66%
  Population Fragmented Nuclei (%): 25% and 21%
  Population Healthy Nuclei (%): 65% and 68%
  Population Hoechst High Intensity Objects (%): 1% and 0%
  Population Membrane Permeable-Phenotype (%): 3% and 4%
  Population Mitochondria Different-Phenotype (%): 2%
  Population Mitotic Cells (%): 16% and 33%
  Population Normal (%): 98% and 100%
  Population Pyknosed Nuclei (%): 8% and 10%
  Population Tubulin-Different-Phenotype (%): 2% and 4%
  Total Cell Count: 287 and 119
[4]
  Population Apoptotic (%): 82% and 84%
  Population Fragmented Nuclei (%): 28% and 10%
  Population Healthy Nuclei (%): 62% and 80%
  Population Hoechst High Intensity Objects (%): 1%
  Population Membrane Permeable-Phenotype (%): 4% and 8%
  Population Mitochondria Different-Phenotype (%): 3% and 5%
  Population Mitotic Cells (%): 17% and 15%
  Population Normal (%): 98%
  Population Pyknosed Nuclei (%): 8%
  Population Tubulin-Different-Phenotype (%): 3% and 8%
  Total Cell Count: 271 and 157
[5]
  Population Apoptotic (%): 82% and 76%
  Population Fragmented Nuclei (%): 21% and 19%
  Population Healthy Nuclei (%): 69% and 71%
  Population Hoechst High Intensity Objects (%): 2% and 3%
  Population Membrane Permeable-Phenotype (%): 4% and 9%
  Population Mitochondria Different-Phenotype (%): 2% and 4%
  Population Mitotic Cells (%): 17% and 23%
  Population Normal (%): 97% and 96%
  Population Pyknosed Nuclei (%): 8%
  Population Tubulin-Different-Phenotype (%): 4% and 3%
  Total Cell Count: 400 and 152
[6]
  Population Apoptotic (%): 86% and 93%
  Population Fragmented Nuclei (%): 22% and 14%
  Population Healthy Nuclei (%): 70% and 78%
  Population Hoechst High Intensity Objects (%): 2% and 1%
  Population Membrane Permeable-Phenotype (%): 7% and 6%
  Population Mitochondria Different-Phenotype (%): 3% and 2%
  Population Mitotic Cells (%): 13% and 6%
  Population Normal (%): 97% and 98%
  Population Pyknosed Nuclei (%): 6%
  Population Tubulin-Different-Phenotype (%): 5% and 4%
  Total Cell Count: 345 and 245
